Experimental data as given in ChEMBL document CHEMBL2375235, “Synthesis, radioiodination and in vivo screening of novel potent iodinated and fluorinated radiotracers as melanoma imaging and therapeutic probes” (Eur J Med Chem, 2013).

Key:
[1] = Ratio of drug uptake in tumor to muscle in C57BL/6J mouse xenografted with mouse B16F0 cells at 3.7 MBq, iv after 1 hr; settings: in vivo
[2] = Drug uptake in tumor of C57BL/6J mouse xenografted with mouse B16F0 cells at 3.7 MBq, iv after 5 days by gamma scintigraphic imaging analysis relative to control; type: ADME, organism-based, Neoplasm; settings: in vivo, 120 h
How it was run: (§1)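 Male C57BL/6J mice (6-8 weeks) bearing subcutaneous B16F0 tumours (3×10^5 cells in PBS, right flank, isoflurane anaesthesia); on day 14 after implant, [125I]-labelled tracer given i.v. via tail vein, 3.7 MBq/mouse, in physiological serum (some tracers in 5% ethanol/physiological serum); 3-8 animals per compound. Under i.p. ketamine (100 mg/kg)–xylazine (10 mg/kg), 10 min planar scintigrams acquired in prone position, 15% window on 35 keV peak.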

[3] = Drug uptake in tumor of C57BL/6J mouse xenografted with mouse B16F0 cells at 3.7 MBq, iv after 72 hrs by gamma scintigraphic imaging analysis relative to control; type: ADME, organism-based, Neoplasm; settings: in vivo
How it was run: as §1

[4] = Drug uptake in tumor of C57BL/6J mouse xenografted with mouse B16F0 cells at 3.7 MBq, iv after 6 hrs by gamma scintigraphic imaging analysis relative to control; type: ADME, organism-based, Neoplasm; settings: in vivo
How it was run: as §1

[5] = Drug uptake in tumor of C57BL/6J mouse xenografted with mouse B16F0 cells at 3.7 MBq, iv after 14 days by gamma scintigraphic imaging analysis relative to control; type: ADME, organism-based, Neoplasm; settings: in vivo, 336 h
How it was run: as §1

[6] = Drug uptake in tumor of C57BL/6J mouse xenografted with mouse B16F0 cells at 3.7 MBq, iv after 7 days by gamma scintigraphic imaging analysis relative to control; type: ADME, organism-based, Neoplasm; settings: in vivo, 168 h
How it was run: as §1

[7] = Drug uptake in tumor of C57BL/6J mouse xenografted with mouse B16F0 cells at 3.7 MBq, iv after 1 hr by gamma scintigraphic imaging analysis relative to control; type: ADME, organism-based, Neoplasm; settings: in vivo
How it was run: as §1

[8] = Drug uptake in tumor of C57BL/6J mouse xenografted with mouse B16F0 cells at 3.7 MBq, iv after 10 days by gamma scintigraphic imaging analysis relative to control; type: ADME, organism-based, Neoplasm; settings: in vivo, 240 h
How it was run: as §1

[9] = Drug uptake in tumor of C57BL/6J mouse xenografted with mouse B16F0 cells at 3.7 MBq, iv after 3 hrs by gamma scintigraphic imaging analysis relative to control; type: ADME, organism-based, Neoplasm; settings: in vivo
How it was run: as §1

[10] = Drug uptake in tumor of C57BL/6J mouse xenografted with mouse B16F0 cells at 3.7 MBq, iv after 24 hrs by gamma scintigraphic imaging analysis relative to control; type: ADME, organism-based, Neoplasm; settings: in vivo
How it was run: as §1

Mus musculus = experiment: Toxicity against C57BL/6J mouse xenografted with mouse B16F0 cells assessed as mortality at 3.7 MBq, iv after 2 days; type: organism-based; settings: in vivo, 48 h
How it was run: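 Male C57BL/6J mice (6-8 weeks) were inoculated s.c. on the right flank with 3×10^5 B16F0 cells in 0.1 mL PBS under 2% isoflurane. On day 14 after implant they received the [125I]-labelled tracer i.v. via the tail vein at 3.7 MBq/mouse, in physiological serum (5% ethanol in physiological serum for non-salt forms), with 3–8 animals per compound. Survival was recorded 2 days post-injection.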

Ratio [1] | Drug uptake [2] [% ID/g] | Drug uptake [3] [% ID/g] | Drug uptake [4] [% ID/g] | Drug uptake [5] [% ID/g] | Drug uptake [6] [% ID/g] | Drug uptake [7] [% ID/g] | Drug uptake [8] [% ID/g] | Drug uptake [9] [% ID/g] | Drug uptake [10] [% ID/g] | SMILES | Activity (Mus musculus)
5.76 | 5.8 | 8.6 | 12.1 | 0.6 | 2.7 | 11.7 | 1.3 | 12.1 | 12.4 | CCN(CCNC(=O)c1cnc2cc([125I])ccc2n1)CCOCCOCCOCCF.Cl | –
5.76 | 8.6 | 11 | 15.9 | 1.8 | 5.3 | 13 | 3.7 | 14.5 | 15.6 | CCN(CCNC(=O)c1cnc2cc([125I])ccc2n1)Cc1cn(CCF)nn1.Cl | –
5.76 | 11.6 | 14.9 | 23.3 | 2.2 | 8 | 12.3 | 4.2 | 18.3 | 23.5 | CCN(CC#CCF)CCNC(=O)c1cnc2cc([125I])ccc2n1.Cl | –
5.76 | 5.6 | 10 | 13.9 | 1.3 | 3.3 | 10.8 | 1.9 | 12.3 | 15 | CCN(C/C=C/CF)CCNC(=O)c1cnc2cc([125I])ccc2n1.Cl | –
– | 5.4 | 8.5 | 15.3 | 0.8 | 3 | 10 | 1.4 | 13.5 | 11.4 | CCN(CCCF)CCNC(=O)c1cnc2cc([125I])ccc2n1 | –
– | 2.7 | 3.8 | 7.2 | 0.3 | 1.5 | 6.8 | 0.8 | 7.8 | 6.8 | CCN(CCNC(=O)c1cnc2cc([125I])ccc2n1)CCOCCOCCOCCOCCOCCOCCOCCF | –

SMILES | Ratio [1] | Drug uptake [2] [% ID/g] | Drug uptake [3] [% ID/g] | Drug uptake [4] [% ID/g] | Drug uptake [5] [% ID/g] | Drug uptake [6] [% ID/g] | Drug uptake [7] [% ID/g] | Drug uptake [8] [% ID/g] | Drug uptake [9] [% ID/g] | Drug uptake [10] [% ID/g] | Activity (Mus musculus)
CCN(CCF)CCNC(=O)c1cnc2cc([125I])ccc2n1.Cl | – | 8.4 | 20 | 25 | 0.6 | – | 21.4 | 1.6 | 22.5 | 24.8 | Toxic
